These results are taken from ChEMBL document CHEMBL2040758, “Synthesis and antitumor activity of novel quinazoline derivatives containing thiosemicarbazide moiety” (Eur J Med Chem, 2012).

Common to all, as to type: functional, cell-based
One assay concerns MGC-803. In words: Cytotoxicity against human MGC803 cells after 72 hrs by MTT assay. Conditions: MGC-803, 72 h. The essentials: (§1)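 Log-phase cells: KB, CNE2, MGC-803 and GLC-82 grown in RPMI 1640 + 10% fetal calf serum; MCF-7 in DMEM + 10% fetal calf serum. Seeded at 1.5×10⁴ cells/mL (KB), 2.0×10⁴ (CNE2, MGC-803, GLC-82) or 2.5×10⁴ (MCF-7), 37 °C, 5% CO₂, 24 h. Compound exposure 72 h, 37 °C. MTT (5 mg/mL saline stock) 3 h. A570, reference 655 nm. IC₅₀ versus untreated control, ≥3 experiments.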

Assay [1] can be described thus: Cytotoxicity against human GLC82 cells after 72 hrs by MTT assay. As to conditions: GLC82, 72 h. The essentials: as §1
For another assay, the system named is MCF7. In words: Cytotoxicity against human MCF7 cells after 72 hrs by MTT assay. Conditions: MCF7, 72 h. In a few lines:
as §1
(In general: Tetrazolium dyes change colour on reduction, which living cells bring about.)

The nature of assay [2]: Cytotoxicity against human CNE2 cells after 72 hrs by MTT assay. As to conditions: CNE-2, 72 h. In a few lines:
as §1

In another assay the test system is KB. In words: Cytotoxicity against human KB cells after 72 hrs by MTT assay. In a few lines:
as §1

Some results are limits rather than exact numbers.

As usually defined, the IC50 is the concentration at which inhibition is half-maximal. Regarding `COc1cc2ncnc(NNC(=S)NC(=O)c3ccc(Cl)cc3)c2cc1OC`, the 50% inhibitory concentration (IC50) with MGC-803 turned out to be 3.71 µM; in assay [1], 9.62 µM; with MCF7, 8.94 µM; in assay [2], 7.53 µM; in the assay with KB, 4.59 µM.
For `COc1cc2ncnc(NNC(=S)NC(=O)c3ccccc3OC)c2cc1OC` the same measures were 1.59 µM, 16 µM, 8.8 µM, 8.41 µM and 3.85 µM.
For `COc1cc2ncnc(NNC(=S)NC(=O)c3ccccc3C)c2cc1OC` the same measures were 11.1 µM, 21.5 µM, 19.3 µM, 10.5 µM and 11.4 µM.
As for `COc1cc2ncnc(NNC(=S)NC(=O)c3ccc(C)cc3)c2cc1OC`, the half-inhibitory concentration (IC50) in the assay on MGC-803 is 19.7 µM; in assay [1], 29.9 µM; with MCF7, 22.3 µM; in assay [2], 33.3 µM; with KB, 24.2 µM.
For the compound `O=C(NC(=S)NNc1ncnc2ccccc12)c1ccccc1`, the IC50 in the assay on MGC-803 amounted to 6.99 µM; in assay [1], 8.37 µM; with MCF7, 5.96 µM; in assay [2] it was 1.49 µM; with KB, 2.33 µM.
Taken in the same sequence, the figures for `O=C(NC(=S)NNc1ncnc2ccccc12)c1ccccc1Cl` were 9.14 µM, 10.8 µM, 10.5 µM, 6.09 µM and 7.71 µM.
Taken in the same sequence, the figures for `O=C(NC(=S)NNc1ncnc2ccccc12)c1cccc(Cl)c1` were 4.54 µM, 3.24 µM, 3.54 µM, 2.92 µM and 4.74 µM.
Taken in the same sequence, the figures for `O=C(NC(=S)NNc1ncnc2ccccc12)c1ccc(Cl)cc1` were 1.86 µM, 6.68 µM, 5.96 µM, 1.53 µM and 3.94 µM.
As to `O=C(NC(=S)NNc1ncnc2ccccc12)c1ccccc1F`, the IC50 in the assay with MGC-803 worked out at 5.01 µM; in assay [1], 6.46 µM; in the assay with MCF7 it was 5.02 µM; in assay [2], 4.61 µM; in the assay with KB, 2.51 µM.
`O=C(NC(=S)NNc1ncnc2ccccc12)c1ccc(F)cc1`: the IC50 was found to be 3.6 µM in the assay on MGC-803; 6.07 µM in assay [1]; 4.59 µM in the assay on MCF7; 2.84 µM in assay [2]; 1.87 µM with KB.
For `O=C(NC(=S)NNc1ncnc2ccccc12)c1ccc(C(F)(F)F)cc1` the same measures were 10.6 µM, 12.2 µM, 8.05 µM, 22.5 µM and 7.92 µM.
Consider `COc1ccccc1C(=O)NC(=S)NNc1ncnc2ccccc12`, for which the IC50 in the assay on MGC-803 was 14.3 µM; in assay [1], 9.5 µM; in the assay on MCF7 it was 8.7 µM; in assay [2], 15.7 µM; with KB it was > 50 µM.
Taken in the same sequence, the figures for `Cc1ccccc1C(=O)NC(=S)NNc1ncnc2ccccc12` were 4.24 µM, 13.2 µM, 16.5 µM, 5.46 µM and 2.77 µM.
For `Cc1ccc(C(=O)NC(=S)NNc2ncnc3ccccc23)cc1`, the IC50 in the assay with MGC-803 came to 3.76 µM; in assay [1] it was 11.2 µM; in the assay on MCF7 it was 7.82 µM; in assay [2] it was 17.2 µM; in the assay with KB, 10.1 µM.
Taken in the same sequence, the figures for `COc1cc2ncnc(NNC(=S)NC(=O)c3ccccc3)c2cc1OC` were 3.05 µM, 6.55 µM, 6.99 µM, 8.18 µM and 3.77 µM.
In the case of `COc1cc2ncnc(NNC(=S)NC(=O)c3ccccc3Cl)c2cc1OC`, the IC50 in the assay on MGC-803 was determined as 6.44 µM; in assay [1] it was 10 µM; with MCF7, 23.1 µM; in assay [2], 9.67 µM; with KB, 3.56 µM.
Taken in the same sequence, the figures for `COc1cc2ncnc(NNC(=S)NC(=O)c3cccc(Cl)c3)c2cc1OC` were 4.06 µM, 8.37 µM, 11.5 µM, 7.46 µM and 4.83 µM.
In the case of `COc1cc2ncnc(NNC(=S)NC(=O)c3ccccc3F)c2cc1OC`, the IC50 in the assay with MGC-803 stood at 2.39 µM; in assay [1] it was 8.64 µM; in the assay on MCF7, 8.5 µM; in assay [2], 12.7 µM; with KB, 4.07 µM.
Taken in the same sequence, the figures for `COc1cc2ncnc(NNC(=S)NC(=O)c3ccc(F)cc3)c2cc1OC` were 8.3 µM, 15.3 µM, 25.8 µM, 16.1 µM and 4.53 µM.
For `COc1cc2ncnc(NNC(=S)NC(=O)c3ccc(C(F)(F)F)cc3)c2cc1OC`, the IC50 in the assay with MGC-803 was 9.28 µM; in assay [1], 16.5 µM; with MCF7 it was 16.8 µM; in assay [2], 16.5 µM; with KB, 8.84 µM.
In the case of `O=c1[nH]cc(F)c(=O)[nH]1` [FLUOROURACIL], the half-maximal inhibitory concentration (IC50) was 18.5 µM with MGC-803; 17.4 µM in assay [1]; 14.2 µM in the assay on MCF7; 15.1 µM in assay [2]; 8.28 µM with KB.
